The text below walks through data of ChEMBL document CHEMBL2380202, “Identification of substituted 2-thio-6-oxo-1,6-dihydropyrimidines as inhibitors of human lactate dehydrogenase” (Bioorg Med Chem Lett, 2013).

Structures are written as SMILES. pIC50, pKd: −log10 of the molar value. ≈ marks a conversion by molar mass, not a printed value. Calls of active or inactive are those of the source. No cut-off for these calls is given here. Some results are limits rather than exact numbers.

In one data set the target is L-lactate dehydrogenase (Homo sapiens) (UniProt V9HWB9). In words: Inhibition of LDH in human HCC1954 cells assessed as lactate accumulation up to 50 uM after 6 hrs. It is filed as cell-based.
For the molecule `CC(Sc1nc(-c2ccc(Cl)c(Cl)c2)c(C#N)c(=O)[nH]1)C(=O)Nc1ccc(S(N)(=O)=O)cc1` (racemic), the inhibition entry was “inactive”.
The same measure, in the same setting: in the case of `CC(Sc1nc(-c2ccc(Cl)c(F)c2)c(C#N)c(=O)[nH]1)C(=O)Nc1ccc(S(N)(=O)=O)cc1` (racemic) it was “inactive”.
As to `CC(Sc1nc(-c2ccc(Cl)cc2)c(C#N)c(=O)[nH]1)C(=O)Nc1ccc(S(N)(=O)=O)cc1` (racemic), the inhibition result is “inactive”.

System in the next data set: not listed separately
Kind of data set: Aqueous solubility of the compound in PBS buffer at pH 7.2 at 100 uM after 24 hrs. It is filed as physicochemical. Put shortly:
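Aqueous solubility estimated from a high-throughput assay; single determination (n = 1).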
In turn, `CC(Sc1nc(-c2ccc(Cl)c(Cl)c2)c(C#N)c(=O)[nH]1)C(=O)Nc1ccc(S(N)(=O)=O)cc1` (racemic) gave a solubility at 24 h, 100 µM of 30 µM (≈ 15.7 µg/mL).
Molecule `CC(Sc1nc(-c2ccc(Cl)c(F)c2)c(C#N)c(=O)[nH]1)C(=O)Nc1ccc(S(N)(=O)=O)cc1` (racemic) gave a solubility at 24 h, 100 µM of 64 µM (≈ 32.5 µg/mL).
The same measure, in the same setting: the figure for `CC(Sc1nc(-c2ccc(Cl)cc2)c(C#N)c(=O)[nH]1)C(=O)Nc1ccc(S(N)(=O)=O)cc1` (racemic) is 58 µM (≈ 28.4 µg/mL).
On to `CCC(Sc1nc(-c2ccc(Cl)cc2)c(C#N)c(=O)[nH]1)C(=O)Nc1ccc(S(N)(=O)=O)cc1` (racemic), for which the concentration in solution (solubility at 24 h, 100 µM) was 136 µM (≈ 68.5 µg/mL). This solubility at 24 h, 100 µM lies about 2.3-fold higher than the previous one.

System in another data set: not listed separately
Kind of data set: Clearance in human liver microsomes at 1 uM up to 60 mins. Type of data set: ADME, Microsome. The essentials: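 Human liver microsome stability, single determination (n = 1); in vitro result extrapolated to in vivo clearance, classed stable below 6.2 and labile above 15.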
(Liver microsomes are vesicles of endoplasmic reticulum, rich in cytochrome P450 enzymes.)
Turning to `CC(Sc1nc(-c2ccc(Cl)c(Cl)c2)c(C#N)c(=O)[nH]1)C(=O)Nc1ccc(S(N)(=O)=O)cc1` (racemic), the CLhep predicted at 1 µM is 0.156 L/h/kg.
Same read-out and setting: in the case of `CC(Sc1nc(-c2ccc(Cl)c(F)c2)c(C#N)c(=O)[nH]1)C(=O)Nc1ccc(S(N)(=O)=O)cc1` (racemic) it was 0.204 L/h/kg; in that of `N#Cc1c(-c2ccc(Cl)cc2)nc(SCC(=O)Nc2ccc(S(N)(=O)=O)cc2)[nH]c1=O`, 0.318 L/h/kg.
On the same count and under the same terms, in the case of `CC(Sc1nc(-c2ccc(Cl)cc2)c(C#N)c(=O)[nH]1)C(=O)Nc1ccc(S(N)(=O)=O)cc1` (racemic) it was 0.156 L/h/kg; in that of `CCC(Sc1nc(-c2cccc(OC)c2)c(C#N)c(=O)[nH]1)C(=O)Nc1ccc(S(N)(=O)=O)cc1` (racemic), 0.414 L/h/kg; in that of `CCC(Sc1nc(-c2ccc(Cl)cc2)c(C#N)c(=O)[nH]1)C(=O)Nc1ccc(S(N)(=O)=O)cc1` (racemic), 0.168 L/h/kg.

The next data set addresses T1, Malate dehydrogenase, mitochondrial (Homo sapiens, UniProt P40926).
T1 sequence (P40926 whole entry): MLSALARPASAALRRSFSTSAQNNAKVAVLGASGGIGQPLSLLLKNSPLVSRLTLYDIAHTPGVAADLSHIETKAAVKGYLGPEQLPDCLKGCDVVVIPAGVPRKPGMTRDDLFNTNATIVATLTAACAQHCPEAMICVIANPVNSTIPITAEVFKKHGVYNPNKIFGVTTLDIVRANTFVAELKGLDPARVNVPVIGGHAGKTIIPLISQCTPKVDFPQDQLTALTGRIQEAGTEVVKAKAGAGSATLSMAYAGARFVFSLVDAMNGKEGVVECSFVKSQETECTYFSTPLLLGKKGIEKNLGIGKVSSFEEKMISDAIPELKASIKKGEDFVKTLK
In words: Inhibition of human recombinant carboxy-terminal his-tagged MDH-2 (20 to 338) expressed in Escherichia coli using oxaloacetic acid as substrate after 10 mins by UV endpoint analysis. Put shortly: (§1)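 Biochemical enzyme inhibition; reported as the arithmetic mean of 2 separate runs (n = 2).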
Regarding `N#Cc1c(-c2ccc(Cl)cc2)nc(SCC(=O)Nc2ccc(S(N)(=O)=O)cc2)[nH]c1=O`, the pIC50 is under 5.00.
Same read-out and setting: in the case of `COc1ccc(CNC(=O)c2cc(=O)c3c(O)cc(OCCc4ccc(NC(=O)C(=O)O)c(OC)c4)cc3o2)cc1` it was 5.07.

For the next data set, the target named is T2, Malate dehydrogenase, cytoplasmic (Homo sapiens, UniProt P40925).
T2 sequence (P40925 whole entry): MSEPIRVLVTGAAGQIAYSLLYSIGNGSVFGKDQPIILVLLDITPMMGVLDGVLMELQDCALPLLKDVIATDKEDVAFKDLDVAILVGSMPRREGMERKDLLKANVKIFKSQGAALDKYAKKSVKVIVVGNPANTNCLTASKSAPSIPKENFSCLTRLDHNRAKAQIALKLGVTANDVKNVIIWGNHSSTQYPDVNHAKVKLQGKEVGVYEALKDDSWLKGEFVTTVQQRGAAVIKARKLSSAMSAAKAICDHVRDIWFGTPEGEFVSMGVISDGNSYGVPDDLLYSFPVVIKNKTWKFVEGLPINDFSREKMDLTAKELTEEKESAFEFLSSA
Kind of data set: Inhibition of human recombinant carboxy-terminal his-tagged MDH-1 (3 to 334) expressed in Escherichia coli using oxaloacetic acid as substrate after 10 mins by UV endpoint analysis. Put shortly:
as §1
On to `N#Cc1c(-c2ccc(Cl)cc2)nc(SCC(=O)Nc2ccc(S(N)(=O)=O)cc2)[nH]c1=O`, for which the negative logarithm of the IC50 (pIC50) was under 5.00.
With `COc1ccc(CNC(=O)c2cc(=O)c3c(O)cc(OCCc4ccc(NC(=O)C(=O)O)c(OC)c4)cc3o2)cc1`, the negative-log IC50 (pIC50) is 5.17.

For the next data set, the target named is L-lactate dehydrogenase B chain (Homo sapiens, UniProt P07195). Kind of data set: Inhibition of human recombinant carboxy-terminal his-tagged LDHB (1 to 333) expressed in insect cells using pyruvate as substrate after 10 mins by UV endpoint analysis.
Chain of L-lactate dehydrogenase B chain (P07195 whole entry): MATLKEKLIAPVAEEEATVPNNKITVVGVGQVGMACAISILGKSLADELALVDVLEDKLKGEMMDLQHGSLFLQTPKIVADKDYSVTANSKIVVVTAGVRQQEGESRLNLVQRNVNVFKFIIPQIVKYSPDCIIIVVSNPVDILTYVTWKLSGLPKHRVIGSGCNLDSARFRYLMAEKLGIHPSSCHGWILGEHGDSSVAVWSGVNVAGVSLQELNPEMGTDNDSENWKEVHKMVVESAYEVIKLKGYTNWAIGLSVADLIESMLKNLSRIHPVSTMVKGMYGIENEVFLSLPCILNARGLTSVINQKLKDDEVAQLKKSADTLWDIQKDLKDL
Consider `N#Cc1c(-c2ccc(Cl)cc2)nc(SCC(=O)Nc2cccc(Cl)c2)[nH]c1=O`, for which the negative logarithm of the IC50 (pIC50) was under 4.00.
As for `NC(=O)C(=O)O` [OXAMATE], the negative logarithm of the IC50 (pIC50) is 4.47.
Regarding `CC(Sc1nc(-c2ccc(Cl)c(Cl)c2)c(C#N)c(=O)[nH]1)C(=O)Nc1ccc(S(N)(=O)=O)cc1` (racemic), the pIC50 was 5.43.
Consider `CC(Sc1nc(-c2ccc(Cl)c(F)c2)c(C#N)c(=O)[nH]1)C(=O)Nc1ccc(S(N)(=O)=O)cc1` (racemic), for which the pIC50 was 5.64.
As for `COc1ccc(NC(=O)CSc2nc(-c3ccc(Cl)cc3)c(C#N)c(=O)[nH]2)cc1Cl`, the pIC50 was under 4.00.
The same measure, in the same setting: in the case of `Cc1c(Cl)cccc1NC(=O)CSc1nc(-c2ccc(Cl)cc2)c(C#N)c(=O)[nH]1` it was under 4.00; in that of `CC(Sc1nc(-c2ccc(Cl)cc2)c(C#N)c(=O)[nH]1)C(=O)Nc1ccc(S(N)(=O)=O)cc1` (racemic), 5.52; in that of `CCC(Sc1nc(-c2cccc(OC)c2)c(C#N)c(=O)[nH]1)C(=O)Nc1ccc(S(N)(=O)=O)cc1` (racemic), 5.11.
For `CNS(=O)(=O)c1ccc(NC(=O)CSc2nc(-c3ccc(Cl)cc3)c(C#N)c(=O)[nH]2)cc1`, the pIC50 was under 4.00.
`CCC(Sc1nc(-c2ccc(Cl)cc2)c(C#N)c(=O)[nH]1)C(=O)Nc1ccc(S(N)(=O)=O)cc1` (racemic): the negative-log IC50 (pIC50) was 5.62.

For a further data set, the target named is T3, L-lactate dehydrogenase A chain (Homo sapiens, UniProt P00338). Kind of data set: Binding affinity to human recombinant carboxy-terminal avi-tagged LDHA (1 to 331) expressed in Escherichia coli by surface plasmon resonance analysis absence of NADH. The essentials:
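SPR run without NADH; analyte injected as a twofold dilution series; K_D estimated relative to a control; mean of 2 separate runs.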
`N#Cc1c(-c2ccc(Cl)cc2)nc(SCC(=O)Nc2ccc(S(N)(=O)=O)cc2)[nH]c1=O`: the negative logarithm of the Kd (pKd) is 3.42.

A further data set has as its target T3, L-lactate dehydrogenase A chain. Kind of data set: Binding affinity to human recombinant carboxy-terminal avi-tagged LDHA (1 to 331) expressed in Escherichia coli by surface plasmon resonance analysis presence of NADH. Put shortly:
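SPR with NADH present; twofold dilution series of analyte injections; K_D obtained by fitting kinetics or the equilibrium dose response; arithmetic mean of 2 separate runs.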
A general note: SPR reads the build-up and loss of mass on a sensor chip optically.
On to `N#Cc1c(-c2ccc(Cl)cc2)nc(SCC(=O)Nc2cccc(Cl)c2)[nH]c1=O`, for which the pKd was 3.41.
Still for that read-out and setting: the figure for `CC(Sc1nc(-c2ccc(Cl)c(Cl)c2)c(C#N)c(=O)[nH]1)C(=O)Nc1ccc(S(N)(=O)=O)cc1` (racemic) is 5.29.
Same read-out and setting: in the case of `CC(Sc1nc(-c2ccc(Cl)c(F)c2)c(C#N)c(=O)[nH]1)C(=O)Nc1ccc(S(N)(=O)=O)cc1` (racemic) it was 5.54; in that of `COc1ccc(NC(=O)CSc2nc(-c3ccc(Cl)cc3)c(C#N)c(=O)[nH]2)cc1Cl`, 3.19.
As to `Cc1c(Cl)cccc1NC(=O)CSc1nc(-c2ccc(Cl)cc2)c(C#N)c(=O)[nH]1`, the pKd was 3.34.
With `N#Cc1c(-c2ccc(Cl)cc2)nc(SCC(=O)Nc2ccc(S(N)(=O)=O)cc2)[nH]c1=O`, the pKd was 5.21.
Still for that read-out and setting: the figure for `CC(Sc1nc(-c2ccc(Cl)cc2)c(C#N)c(=O)[nH]1)C(=O)Nc1ccc(S(N)(=O)=O)cc1` (racemic) is 5.66.
Same read-out and setting: in the case of `CCC(Sc1nc(-c2cccc(OC)c2)c(C#N)c(=O)[nH]1)C(=O)Nc1ccc(S(N)(=O)=O)cc1` (racemic) it was 5.05; in that of `CNS(=O)(=O)c1ccc(NC(=O)CSc2nc(-c3ccc(Cl)cc3)c(C#N)c(=O)[nH]2)cc1`, 3.27.
Turning to `CCC(Sc1nc(-c2ccc(Cl)cc2)c(C#N)c(=O)[nH]1)C(=O)Nc1ccc(S(N)(=O)=O)cc1` (racemic), the negative logarithm of the Kd (pKd) is 5.52.

Another data set shares this target. Kind of data set: Inhibition of human recombinant carboxy-terminal his-tagged LDHA (1 to 331) expressed in Escherichia coli using pyruvate as substrate after 10 mins by MS endpoint analysis. The essentials:
as §1
Turning to `N#Cc1c(-c2ccc(Cl)cc2)nc(SCC(=O)Nc2ccc(S(N)(=O)=O)cc2)[nH]c1=O`, the negative logarithm of the IC50 (pIC50) was 5.72.

The target is the same in another data set. In words: Inhibition of human recombinant carboxy-terminal his-tagged LDHA (1 to 331) expressed in Escherichia coli using pyruvate as substrate after 10 mins by UV endpoint analysis.
On to `N#Cc1c(-c2ccc(Cl)cc2)nc(SCC(=O)Nc2cccc(Cl)c2)[nH]c1=O`, for which the pIC50 is 4.25.
On the same count and under the same terms, the figure for `CC(Sc1nc(-c2ccc(Cl)c(Cl)c2)c(C#N)c(=O)[nH]1)C(=O)Nc1ccc(S(N)(=O)=O)cc1` (racemic) is 6.12; for `CC(Sc1nc(-c2ccc(Cl)c(F)c2)c(C#N)c(=O)[nH]1)C(=O)Nc1ccc(S(N)(=O)=O)cc1` (racemic) it is 6.15.
On the same count and under the same terms, in the case of `COc1ccc(NC(=O)CSc2nc(-c3ccc(Cl)cc3)c(C#N)c(=O)[nH]2)cc1Cl` it was 4.58; in that of `Cc1c(Cl)cccc1NC(=O)CSc1nc(-c2ccc(Cl)cc2)c(C#N)c(=O)[nH]1`, 4.30.
Consider `N#Cc1c(-c2ccc(Cl)cc2)nc(SCC(=O)Nc2ccc(S(N)(=O)=O)cc2)[nH]c1=O`, for which the pIC50 is 5.06.
On to `CC(Sc1nc(-c2ccc(Cl)cc2)c(C#N)c(=O)[nH]1)C(=O)Nc1ccc(S(N)(=O)=O)cc1` (racemic), for which the negative logarithm of the IC50 (pIC50) is 6.32.
Regarding `CCC(Sc1nc(-c2cccc(OC)c2)c(C#N)c(=O)[nH]1)C(=O)Nc1ccc(S(N)(=O)=O)cc1` (racemic), the pIC50 is 5.13.
On to `CNS(=O)(=O)c1ccc(NC(=O)CSc2nc(-c3ccc(Cl)cc3)c(C#N)c(=O)[nH]2)cc1`, for which the negative logarithm of the IC50 (pIC50) is under 4.00.
As to `CCC(Sc1nc(-c2ccc(Cl)cc2)c(C#N)c(=O)[nH]1)C(=O)Nc1ccc(S(N)(=O)=O)cc1` (racemic), the negative logarithm of the IC50 (pIC50) is 6.19.

The term solubility denotes the dissolved amount per volume that the medium holds. A higher solubility goes with much dissolved substance. One may read the pIC50 as the IC50 on a negative log10 scale, so that one unit is a factor of ten. By pKd is commonly meant the negative decadic logarithm of the Kd, by convention in mol/L.
